# Measurements reported in ChEMBL document CHEMBL1914438, “Synthesis and biological activity of novel N-cycloalkyl-(cycloalkylaryl)-2-[(3-R-2-oxo-2H-[1,2,4]triazino[2,3-c]quinazoline-6-yl)thio]acetamides” (2011).
# Active and inactive are the calls of the source. The calls are words filed in the database; no cut-off is given here.
# Legend:
# [1] = tested on: Photobacterium leiognathi; experiment: Antibacterial activity against Photobacterium leiognathi Sh1 assessed as inhibition of bacterial luminescence at 0.1 mg/mL after 10 mins by bioluminometry-based acute action test; assay type: functional; set-up: scale not given: the % may be the effect or the level left
# In short: (§1)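 Marine P. leiognathi Sh1 (Azov Sea shrimp isolate) diluted in chloride solution to 10^5 cells/mL; compounds suspended in DMSO mixed with 1 mL bacterial suspension. Acute test: 10 min at 25 °C, then bioluminescence measured by bioluminometer as % of compound-free control. Tetracycline reference.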
# [2] = tested on: Photobacterium leiognathi; experiment: Antibacterial activity against Photobacterium leiognathi Sh1 assessed as inhibition of bacterial luminescence at 0.1 mg/mL after 10 mins by bioluminometry-based chronic action test; assay type: functional; set-up: scale not given: the % may be the effect or the level left
# In short: (§2)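 Chronic (growth plus luminescence) test with P. leiognathi Sh1 at 10^5 cells/mL in chloride solution, compounds added in DMSO. After 10 min at 25 °C, growth medium added at 1:50 and the mix incubated 16–18 h at 30 °C. Luminescence then measured by bioluminometer as % of untreated control. Tetracycline reference.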
# [3] = tested on: Photobacterium leiognathi; experiment: Antibacterial activity against Photobacterium leiognathi Sh1 assessed as inhibition of bacterial luminescence at 0.25 mg/mL after 10 mins by bioluminometry-based chronic action test; assay type: functional; set-up: scale not given: the % may be the effect or the level left; in short: as §2
# Escherichia coli [4] = experiment: Antibacterial activity against Escherichia coli assessed as zone of inhibition at 0.5 mg/mL after 24 hrs by stiff-plate agar-diffusion method; assay type: functional; conditions: read-out: DIZ
# Escherichia coli [5] = experiment: Antibacterial activity against Escherichia coli assessed as zone of inhibition at 0.1 mg/mL after 24 hrs by stiff-plate agar-diffusion method; assay type: functional; conditions: read-out: DIZ
# Staphylococcus aureus [6] = experiment: Antibacterial activity against Staphylococcus aureus assessed as zone of inhibition at 0.5 mg/mL after 24 hrs by stiff-plate agar-diffusion method; assay type: functional; conditions: read-out: DIZ
# Staphylococcus aureus [7] = experiment: Antibacterial activity against Staphylococcus aureus assessed as zone of inhibition at 0.1 mg/mL after 24 hrs by stiff-plate agar-diffusion method; assay type: functional; conditions: read-out: DIZ
# Mycobacterium [8] = experiment: Antibacterial activity against Mycobacterium luteum assessed as zone of inhibition at 0.5 mg/mL after 24 hrs by stiff-plate agar-diffusion method; assay type: functional; conditions: read-out: DIZ
# Mycobacterium [9] = experiment: Antibacterial activity against Mycobacterium luteum assessed as zone of inhibition at 0.1 mg/mL after 24 hrs by stiff-plate agar-diffusion method; assay type: functional; conditions: read-out: DIZ
# Yamadazyma tenuis [10] = experiment: Antifungal activity against Candida tenuis assessed as zone of inhibition at 0.5 mg/mL after 48 to 72 hrs by stiff-plate agar-diffusion method; assay type: functional; conditions: read-out: DIZ
# Yamadazyma tenuis [11] = experiment: Antifungal activity against Candida tenuis assessed as zone of inhibition at 0.1 mg/mL after 48 to 72 hrs by stiff-plate agar-diffusion method; assay type: functional; conditions: read-out: DIZ
# Aspergillus niger [12] = experiment: Antifungal activity against Aspergillus niger assessed as zone of inhibition at 0.5 mg/mL after 48 to 72 hrs by stiff-plate agar-diffusion method; assay type: functional; conditions: read-out: DIZ
# Aspergillus niger [13] = experiment: Antifungal activity against Aspergillus niger assessed as zone of inhibition at 0.1 mg/mL after 48 to 72 hrs by stiff-plate agar-diffusion method; assay type: functional; conditions: read-out: DIZ
# [14] = tested on: Photobacterium leiognathi; experiment: Antibacterial activity against Photobacterium leiognathi Sh1 assessed as inhibition of bacterial luminescence at 0.025 mg/mL after 10 mins by bioluminometry-based chronic action test; assay type: functional; set-up: scale not given: the % may be the effect or the level left; in short: as §2
# [15] = tested on: Photobacterium leiognathi; experiment: Antibacterial activity against Photobacterium leiognathi Sh1 assessed as inhibition of bacterial luminescence at 0.25 mg/mL after 10 mins by bioluminometry-based acute action test; assay type: functional; set-up: scale not given: the % may be the effect or the level left; in short: as §1
# [16] = tested on: Photobacterium leiognathi; experiment: Antibacterial activity against Photobacterium leiognathi Sh1 assessed as inhibition of bacterial luminescence at 0.025 mg/mL after 10 mins by bioluminometry-based acute action test; assay type: functional; set-up: scale not given: the % may be the effect or the level left; in short: as §1
# [17] = tested on: Photobacterium leiognathi; experiment: Antibacterial activity against Photobacterium leiognathi Sh1 at 0.1 to 0.25 ug/mL; assay type: functional, organism-based
# Escherichia coli [18] = experiment: Antibacterial activity against Escherichia coli at 1 to 5 mg/mL after 24 hrs by stiff-plate agar-diffusion method; assay type: functional, organism-based
# In short: (§3)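 Agar diffusion (stiff plate) with test substances at 5 mg/mL in grooves, allowed to diffuse into nutrient agar; inoculum 10^9 c.f.u./mL; bacteria incubated 24 h at 35 °C. Read-out: inhibition zone diameter (not sensitive 11–15 mm, sensitive 16–25 mm, highly sensitive >25 mm). Vancomycin and oxacillin as standards; three repeats.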
# Staphylococcus aureus [19] = experiment: Antibacterial activity against Staphylococcus aureus at 1 to 5 mg/mL after 24 hrs by stiff-plate agar-diffusion method; assay type: functional, organism-based; in short: as §3
# Mycobacterium [20] = experiment: Antibacterial activity against Mycobacterium luteum at 1 to 5 mg/mL after 24 hrs by stiff-plate agar-diffusion method; assay type: functional, organism-based; in short: as §3
# Yamadazyma tenuis [21] = experiment: Antifungal activity against Candida tenuis at 1 to 5 mg/mL after 48 to 72 hrs by stiff-plate agar-diffusion method; assay type: functional, organism-based
# In short: (§4)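 Fungal plates run by stiff-plate agar diffusion, substances applied to grooves at 5 mg/mL; 10^9 c.f.u./mL cells; incubation 48–72 h at 28–30 °C. Inhibition zone diameter scored (11–15 mm not sensitive, 16–25 mm sensitive, >25 mm highly sensitive). Nystatin standard; experiments done three times.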
# Aspergillus niger [22] = experiment: Antifungal activity against Aspergillus niger at 1 to 5 mg/mL after 48 to 72 hrs by stiff-plate agar-diffusion method; assay type: functional, organism-based; in short: as §4
# CCRF-CEM = experiment: Cytotoxicity against human CCRF-CEM cells assessed as cell growth at 10^-5 M after 48 hrs by SRB assay; assay type: functional; conditions: read-out: Activity
# In short: (§5)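 NCI 60-cell-line one-dose primary screen: cells inoculated and preincubated 24–48 h, then test agent added at a single 10^-5 M concentration for a further 48 h. Endpoint is sulforhodamine B protein staining read spectrophotometrically. Reported as percent growth relative to untreated control cells.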
# SNB-75 = experiment: Cytotoxicity against human SNB75 cells assessed as cell growth at 10^-5 M after 48 hrs by SRB assay; assay type: functional; conditions: SNB-75, 48 h, read-out: Activity
# In short: (§6)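 NCI human tumor cell line panel from nine cancer types. Each line was inoculated and preincubated 24–48 h, then exposed to a single concentration (10^-5 M) for 48 h. Growth was read by sulforhodamine B protein staining, measured spectrophotometrically. Value reported as percent growth of treated cells relative to untreated controls.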
# CAKI-1 = experiment: Cytotoxicity against human Caki1 cells assessed as cell growth at 10^-5 M after 48 hrs by SRB assay; assay type: functional; conditions: CAKI-1, 48 h, read-out: Activity; in short: as §5
# UO-31 = experiment: Cytotoxicity against human UO31 cells assessed as cell growth at 10^-5 M after 48 hrs by SRB assay; assay type: functional; conditions: UO-31, 48 h, read-out: Activity; in short: as §6
# PC-3 = experiment: Cytotoxicity against human PC3 cells assessed as cell growth at 10^-5 M after 48 hrs by SRB assay; assay type: functional; conditions: PC-3, 48 h, read-out: Activity; in short: as §6
# K562 = experiment: Cytotoxicity against human K562 cells assessed as cell growth at 10^-5 M after 48 hrs by SRB assay; assay type: functional; conditions: K562, 48 h, read-out: Activity; in short: as §5
# SR = experiment: Cytotoxicity against human SR cells assessed as cell growth at 10^-5 M after 48 hrs by SRB assay; assay type: functional; conditions: read-out: Activity; in short: as §6
# A549 = experiment: Cytotoxicity against human A549 cells assessed as cell growth at 10^-5 M after 48 hrs by SRB assay; assay type: functional; conditions: A549, 48 h, read-out: Activity; in short: as §5
# UACC-257 = experiment: Cytotoxicity against human UACC257 cells assessed as cell growth at 10^-5 M after 48 hrs by SRB assay; assay type: functional; conditions: UACC-257, 48 h, read-out: Activity; in short: as §6
# SK-OV-3 = experiment: Cytotoxicity against human SKOV3 cells assessed as cell growth at 10^-5 M after 48 hrs by SRB assay; assay type: functional; conditions: SK-OV-3, 48 h, read-out: Activity; in short: as §6
# MOLT-4 = experiment: Cytotoxicity against human MOLT4 cells assessed as cell growth at 10^-5 M after 48 hrs by SRB assay; assay type: functional; conditions: MOLT-4, 48 h, read-out: Activity; in short: as §6
# EKVX = experiment: Cytotoxicity against human EKVX cells assessed as cell growth at 10^-5 M after 48 hrs by SRB assay; assay type: functional; conditions: read-out: Activity; in short: as §5
# SF-295 = experiment: Cytotoxicity against human SF295 cells assessed as cell growth at 10^-5 M after 48 hrs by SRB assay; assay type: functional; conditions: SF-295, 48 h, read-out: Activity; in short: as §6
# SK-MEL-5 = experiment: Cytotoxicity against human SK-MEL-5 cells assessed as cell growth at 10^-5 M after 48 hrs by SRB assay; assay type: functional; conditions: SK-MEL-5, 48 h, read-out: Activity; in short: as §6
# [23] = in the assay text read “after 16 to 18 hrs” for “after 10 mins”
structure (smiles),measurement,setting,value
COc1ccc(-c2nn3c(SCC(=O)Nc4ccc(C56CC7CC(CC(C7)C5)C6)cc4)nc4ccccc4c3nc2=O)cc1,Activity,[1],59.57%
same,Activity,[2],34.62%
same,Activity,[3],76.92%
same,zone of inhibition at 500 µg/mL,Escherichia coli [4],0 mm
same,zone of inhibition at 100 µg/mL,Escherichia coli [5],0 mm
same,zone of inhibition at 500 µg/mL,Staphylococcus aureus [6],0 mm
same,zone of inhibition at 100 µg/mL,Staphylococcus aureus [7],7 mm
same,zone of inhibition at 500 µg/mL,Mycobacterium [8],0 mm
same,zone of inhibition at 100 µg/mL,Mycobacterium [9],0 mm
same,zone of inhibition at 500 µg/mL,Yamadazyma tenuis [10],0 mm
same,zone of inhibition at 100 µg/mL,Yamadazyma tenuis [11],0 mm
same,zone of inhibition at 500 µg/mL,Aspergillus niger [12],0 mm
same,zone of inhibition at 100 µg/mL,Aspergillus niger [13],0 mm
same,Activity,[14],48.72%
same,Activity,[15],59.57%
same,Activity,[16],76.6%
Cc1ccc(-c2nn3c(SCC(=O)O)nc4ccccc4c3nc2=O)cc1,Activity,[1],20%
same,Activity,[2]; [23],255.3%
same,Activity,[3]; [23],0%
same,Activity,[17],inactive
same,Activity,Escherichia coli [18],inactive
same,Activity,Staphylococcus aureus [19],inactive
same,Activity,Mycobacterium [20],inactive
same,Activity,Yamadazyma tenuis [21],inactive
same,Activity,Aspergillus niger [22],inactive
same,growth at 10 µM,CCRF-CEM,95.6%
same,growth at 10 µM,SNB-75,74.2%
same,growth at 10 µM,CAKI-1,82.8%
same,growth at 10 µM,UO-31,85.3%
same,growth at 10 µM,PC-3,86.5%
same,growth at 10 µM,K562,94.5%
same,growth at 10 µM,SR,68%
same,growth at 10 µM,A549,96.5%
same,growth at 10 µM,UACC-257,95.1%
same,growth at 10 µM,SK-OV-3,89.9%
same,growth at 10 µM,MOLT-4,84.9%
same,growth at 10 µM,EKVX,95%
same,growth at 10 µM,SF-295,84.3%
same,growth at 10 µM,SK-MEL-5,96%
same,Activity,[14]; [23],93.3%
same,Activity,[15],0%
same,Activity,[16],91.7%
